Results published in ChEMBL document CHEMBL1140696, “Effects of introduction of hydrophobic group on ribavirin base on mutation induction and anti-RNA viral activity” (2008).

Tests used:
Enterovirus C [1] = experiment: Incorporation of Poliovirus RNA dependent RNA polymerase into sym/sub-C primer
How it was run: (§1)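 NTP was 10–250 µM; reactions ran 2 min at 30 °C and were quenched with EDTA. Products were resolved by 20% denaturing PAGE. Initial rates came from the elongated fraction, and kcat and KM from Lineweaver–Burk plots (mean ± SD, n = 3).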

Enterovirus C [2] = experiment: Incorporation of Poliovirus RNA dependent RNA polymerase into sym/sub-U primer; how it was run: as §1
Enterovirus C [3] = experiment: Ratio of kcat/Km of Poliovirus RNA dependent RNA polymerase incorporation into sym/sub-C primer relative to control; design: unit not given here
Enterovirus C [4] = experiment: Ratio of kcat/Km of Poliovirus RNA dependent RNA polymerase incorporation into sym/sub-U primer; design: unit not given here
Enterovirus C [5] = experiment: Antiviral activity against poliovirus infected HeLa S3 cells assessed as plaque formation at 0.5 mM relative to control; format: functional
How it was run: (§2)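 HeLa S3 cells (DMEM/F-12, 2% dialyzed FBS) were pretreated with nucleoside for 1 h at 37 °C in 1% DMSO final. Cells were infected with poliovirus (1 × 10⁶ PFU in PBS) for 15 min at 23 °C, then kept 6 h at 37 °C with nucleoside. Cell-associated virus was released by three freeze–thaw cycles and titred by plaque assay on HeLa S3 (1% low-melting agarose overlay, 2 days, crystal violet). Titre is given as % of untreated control.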

Enterovirus C [6] = experiment: Antiviral activity against poliovirus infected HeLa S3 cells assessed as plaque formation at 2 mM; format: functional; how it was run: as §2

Row | SMILES | Km (Enterovirus C [1]) | kcat (Enterovirus C [1]) | Km (Enterovirus C [2]) | kcat (Enterovirus C [2]) | kcat/Km (Enterovirus C [3]) | kcat/Km (Enterovirus C [4]) | Activity (Enterovirus C [5]) | Activity (Enterovirus C [6])
1 | Nc1ncnc2c1ncn2[C@@H]1O[C@H](COP(=O)(O)OP(=O)(O)OP(=O)(O)O)[C@@H](O)[C@H]1O | 110 µM | 0.82 10^-4/s |  |  |  |  |  | 
2 | NC(=O)c1nn([C@@H]2O[C@H](COP(=O)(O)OP(=O)(O)OP(=O)(O)O)[C@@H](O)[C@H]2O)cc1I | 40 µM | 1.8 10^-4/s | 24 µM | 4.7 10^-4/s | 4.4 | 20 |  | 
3 | NC(=O)c1nn([C@@H]2O[C@H](CO)[C@@H](O)[C@H]2O)cc1C#Cc1ccccc1 |  |  |  |  |  |  | 122% | 
4 | CC#Cc1cn([C@@H]2O[C@H](COP(=O)(O)OP(=O)(O)OP(=O)(O)O)[C@@H](O)[C@H]2O)nc1C(N)=O | 51 µM | 1.3 10^-4/s | 35 µM | 3.1 10^-4/s | 2.6 | 9.1 |  | 
5 | NC(=O)c1nn([C@@H]2O[C@H](CO)[C@@H](O)[C@H]2O)cc1I |  |  |  |  |  |  | 76% | 68%
6 | NC(=O)c1ncn([C@@H]2O[C@H](COP(=O)(O)OP(=O)(O)OP(=O)(O)O)[C@@H](O)[C@H]2O)n1 | 69 µM | 5.8 10^-4/s | 34 µM | 3.7 10^-4/s |  |  |  | 
7 | NC(=O)c1ncn([C@@H]2O[C@H](CO)[C@@H](O)[C@H]2O)n1 [RIBAVIRIN] |  |  |  |  |  |  | 40% | 4%
8 | CC#Cc1cn([C@@H]2O[C@H](CO)[C@@H](O)[C@H]2O)nc1C(N)=O |  |  |  |  |  |  | 94% | 57%
9 | Nc1nc2c(ncn2[C@@H]2O[C@H](COP(=O)(O)OP(=O)(O)OP(=O)(O)O)[C@@H](O)[C@H]2O)c(=O)[nH]1 |  |  | 56 µM | 5 10^-4/s |  |  |  | 
